Experimental data published in publication PMC6146057 (ACS chemical neuroscience, 2018).
Residue numbers refer to the chain shown, from its start. Like-named read-outs stand apart in the source and are kept apart here.

Assays:
[1] = Mouse plasma-brain exposure; assay type: in vivo; settings: male, C57BL/6J, brain and plasma, intraperitoneal, 100 mg/kg
Procedure, shortened: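 Male C57BL/6J mice aged 7–9 weeks were dosed i.p. with test compound in 10% Tween 80 (1–10 mg/mL, 10 mL/kg). Brain and trunk blood were collected at 0.25 h. Brains were washed in cold saline and frozen on dry ice. EDTA plasma was separated, and both matrices were analysed by LC/MS/MS.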

dog M1 = target: T1, dog M1 (Canis lupus familiaris, UniProt A0A8I3RVA9); assay: Calcium mobilization assay, low expression M1 dog line; assay type: cell-based
T1 sequence (A0A8I3RVA9 1-460): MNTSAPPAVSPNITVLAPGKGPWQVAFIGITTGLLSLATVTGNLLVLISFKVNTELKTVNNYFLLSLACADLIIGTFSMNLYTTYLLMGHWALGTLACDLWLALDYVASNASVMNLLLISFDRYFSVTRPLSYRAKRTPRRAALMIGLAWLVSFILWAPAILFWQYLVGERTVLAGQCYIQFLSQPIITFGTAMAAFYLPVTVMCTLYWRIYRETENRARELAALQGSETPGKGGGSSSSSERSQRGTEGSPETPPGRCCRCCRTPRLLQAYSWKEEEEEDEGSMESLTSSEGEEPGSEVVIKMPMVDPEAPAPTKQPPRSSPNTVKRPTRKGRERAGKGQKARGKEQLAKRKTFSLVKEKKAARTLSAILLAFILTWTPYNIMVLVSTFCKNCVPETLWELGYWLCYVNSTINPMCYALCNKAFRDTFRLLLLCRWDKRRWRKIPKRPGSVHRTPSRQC

mouse M1 = target: T2, mouse M1 (Mus musculus, UniProt P12657); assay: Calcium mobilization assay, mouse M1 cell line with low expression; assay type: cell-based
T2 sequence (P12657 1-460): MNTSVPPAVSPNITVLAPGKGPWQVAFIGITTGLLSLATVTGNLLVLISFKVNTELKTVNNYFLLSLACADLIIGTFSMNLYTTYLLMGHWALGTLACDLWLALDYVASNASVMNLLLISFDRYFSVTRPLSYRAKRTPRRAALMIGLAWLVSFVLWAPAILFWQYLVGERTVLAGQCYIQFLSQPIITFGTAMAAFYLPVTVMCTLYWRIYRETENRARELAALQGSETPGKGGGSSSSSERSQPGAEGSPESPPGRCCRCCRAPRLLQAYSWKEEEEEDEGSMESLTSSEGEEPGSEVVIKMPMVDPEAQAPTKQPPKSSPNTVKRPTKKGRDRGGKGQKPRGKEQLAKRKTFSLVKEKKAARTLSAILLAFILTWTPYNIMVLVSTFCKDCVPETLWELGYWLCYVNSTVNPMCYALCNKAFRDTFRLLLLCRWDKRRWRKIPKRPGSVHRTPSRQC

cytochrome P450 3A4 = cytochrome P450 3A4 (Homo sapiens, UniProt P08684); assay: CYP450 inhibition in human liver microsomes, 3A4; assay type: in vitro ADME
Chain of cytochrome P450 3A4 (P08684 whole entry): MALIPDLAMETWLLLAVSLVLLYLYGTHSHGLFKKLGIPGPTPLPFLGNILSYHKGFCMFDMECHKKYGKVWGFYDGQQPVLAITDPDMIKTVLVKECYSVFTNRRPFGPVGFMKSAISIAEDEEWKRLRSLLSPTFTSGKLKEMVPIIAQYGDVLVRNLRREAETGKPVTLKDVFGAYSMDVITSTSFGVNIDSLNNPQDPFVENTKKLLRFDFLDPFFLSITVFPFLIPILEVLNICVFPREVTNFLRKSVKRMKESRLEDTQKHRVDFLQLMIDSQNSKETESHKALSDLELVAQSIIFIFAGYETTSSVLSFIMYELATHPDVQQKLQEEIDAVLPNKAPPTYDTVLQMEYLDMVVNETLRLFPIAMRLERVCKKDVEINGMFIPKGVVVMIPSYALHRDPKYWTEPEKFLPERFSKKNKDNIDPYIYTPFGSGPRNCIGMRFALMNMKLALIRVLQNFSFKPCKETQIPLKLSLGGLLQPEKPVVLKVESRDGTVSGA

[2] = Plasma protein binding by equilibrium dialysis, human; assay type: in vitro ADME; settings: pH 7.4
Procedure, shortened: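 Plasma spiked with test article was dialysed against 25 mM phosphate buffer, pH 7.4, by equilibrium dialysis for 4 h at 37 °C with shaking. Aliquots from each chamber were matrix-matched, extracted with ice-cold acetonitrile, centrifuged and quantified by LC/MS/MS.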

M1 = target: T3, M1 (Homo sapiens, UniProt P11229); assay: M1 PAM potency at increasing ACh concentration; assay type: cell-based; settings: for EC50: M1 PAM potency
T3 sequence (P11229 1-460): T2 sequence (P12657 1-460) with V5A, S254T, K320R, G337A, V413I

[3] = Rat brain:plasma distribution; assay type: in vivo; settings: male, Sprague-Dawley, brain and plasma, intravenous
Procedure, shortened: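 Dual-cannulated male Sprague–Dawley rats received a cassette IV dose of 0.2–0.25 mg/kg per compound via the jugular vein. The vehicle was about 10% ethanol, 40% PEG400 and 50% DMSO. Carotid blood and brain were collected at 0.25 h. Brains were rinsed in PBS, snap frozen and bead-homogenised, and plasma and brain were analysed by LC/MS/MS.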

cytochrome P450 2C9 = cytochrome P450 2C9 (Homo sapiens, UniProt P11712); assay: CYP450 inhibition in human liver microsomes, 2C9; assay type: in vitro ADME
Chain of cytochrome P450 2C9 (P11712 whole entry): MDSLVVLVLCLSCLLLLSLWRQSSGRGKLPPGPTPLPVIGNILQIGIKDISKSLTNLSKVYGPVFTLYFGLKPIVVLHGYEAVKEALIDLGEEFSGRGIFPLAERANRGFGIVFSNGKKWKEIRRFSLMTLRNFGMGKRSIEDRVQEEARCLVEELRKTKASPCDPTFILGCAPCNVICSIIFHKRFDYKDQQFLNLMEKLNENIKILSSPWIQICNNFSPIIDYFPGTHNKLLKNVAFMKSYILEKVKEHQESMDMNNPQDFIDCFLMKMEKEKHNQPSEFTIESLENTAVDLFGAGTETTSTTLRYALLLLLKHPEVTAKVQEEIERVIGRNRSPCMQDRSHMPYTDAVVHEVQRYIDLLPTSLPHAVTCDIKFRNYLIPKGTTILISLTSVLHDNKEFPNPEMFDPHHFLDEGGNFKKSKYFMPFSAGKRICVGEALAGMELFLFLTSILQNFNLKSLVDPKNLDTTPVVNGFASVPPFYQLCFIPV

mice = assay: Modified Irwin Toxicology Battery in mice; assay type: in vivo, mouse; settings: 100 mg/kg i.p.
[4] = Cynomolgus monkey IV/PO PK study; assay type: in vivo
Procedure, shortened: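 Male cynomolgus monkeys (n = 3) received a single IV bolus of 1 mg/kg in ethanol:PEG400:saline (10:60:30, v/v/v) and a single oral dose of 3 mg/kg in 30% aqueous Captisol. Plasma PK parameters were calculated by noncompartmental analysis.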

[5] = ACh concentration increased to EC70
[6] = male, cynomolgus monkey, plasma, intravenous, 1 mg/kg

- Kp at 0.25 h [1]: 0.67
- Kp uu at 0.25 h [1]: 0.17
- EC50 (dog M1; M1 PAM EC50, dog M1 line, low expression): 380 nM
- EC50 (dog M1; M1 PAM pEC50, dog M1 line, low expression): 389 nM
- EC50 (dog M1; M1 agonist activity EC50, dog M1 line, compound alone): > 10000 nM
- Emax (dog M1; read-out: M1 PAM efficacy, % ACh Max): 78 ± 1%
- Emax (dog M1; read-out: M1 agonist activity, % ACh Max): 18 ± 0.2%
- EC50 (mouse M1; M1 PAM EC50, mouse M1 cell line): 600 nM
- EC50 (mouse M1; M1 PAM pEC50, mouse M1 cell line): 562 nM
- M1 PAM efficacy, % ACh Max (mouse M1; mouse M1 cell line): 77 ± 4 % ACh Max
- M1 agonism, % ACh Max (mouse M1; mouse M1 cell line, compound alone): 9 ± 1 % ACh Max
- IC50 (cytochrome P450 3A4): 5000 nM
- fraction unbound at 4 h [2]: 0.12
- M1 PAM efficacy, % ACh Max (M1; [5]): 90 ± 1 % ACh Max
- EC50 (M1; [5]): 68 ± 11 nM
- EC50 (M1; very low level of ACh (~EC9)): 430 ± 120 nM
- M1 PAM efficacy, % ACh Max (M1; very low level of ACh (~EC9)): 84 ± 2 % ACh Max
- Kp at 0.25 h [3]: 0.18
- Kp uu at 0.25 h [3]: 0.05
- IC50 (cytochrome P450 2C9): 18800 nM
- half-life ([4]; male, cynomolgus monkey, plasma, 1 mg/kg): 4.2 h
- Vd [4, 6]: 1 L/kg
- clearance [4, 6]: 18 mL/min/kg
- bioavailability ([4]; male, cynomolgus monkey, plasma, po, 3 mg/kg): 37%
SMILES: O=C(N[C@H]1CCCC[C@@H]1O)[C@H]1CN(Cc2ccc(-n3cccn3)cc2)c2ccccc2O1 [VU0486846, (2R)-N-[(1S,2S)-2-Hydroxycyclohexyl]-4-[(4-pyrazol-1-ylphenyl)-methyl]-2,3-dihydro-1,4-benzoxazine-2-carboxamide]
- free brain levels (mice): 342 nM
- free plasma levels (mice): 2000 nM
- total brain levels (mice): 12.2 µM
- total plasma levels (mice): 18.2 µM
- Cholinergic side effects or adverse effects (mice; 3 h evaluation period): did not produce any cholinergic side effects or pronounced adverse effects
- Adverse events or cholinergic side effects in PK study ([4]; cynomolgus monkey PK study): No adverse events or cholinergic side effects
